Reference: ChEMBL document CHEMBL5653631, “A Potent and Selective ULK1 Inhibitor Suppresses Autophagy and Sensitizes Cancer Cells to Nutrient Stress” (iScience, 2018)

Experiments:
[1] = molecular target: Interleukin-1 receptor-associated kinase 1 (Homo sapiens) (UniProt P51617); experiment: Inhibition of human recombinant IRAK1 at 40 nM related to control ULK1
[2] = molecular target: T1, Tyrosine-protein kinase JAK3 (Homo sapiens) (UniProt P52333); experiment: Inhibition of human recombinant JAK3 at 40 nM related to control ULK1
T1 sequence (whole entry): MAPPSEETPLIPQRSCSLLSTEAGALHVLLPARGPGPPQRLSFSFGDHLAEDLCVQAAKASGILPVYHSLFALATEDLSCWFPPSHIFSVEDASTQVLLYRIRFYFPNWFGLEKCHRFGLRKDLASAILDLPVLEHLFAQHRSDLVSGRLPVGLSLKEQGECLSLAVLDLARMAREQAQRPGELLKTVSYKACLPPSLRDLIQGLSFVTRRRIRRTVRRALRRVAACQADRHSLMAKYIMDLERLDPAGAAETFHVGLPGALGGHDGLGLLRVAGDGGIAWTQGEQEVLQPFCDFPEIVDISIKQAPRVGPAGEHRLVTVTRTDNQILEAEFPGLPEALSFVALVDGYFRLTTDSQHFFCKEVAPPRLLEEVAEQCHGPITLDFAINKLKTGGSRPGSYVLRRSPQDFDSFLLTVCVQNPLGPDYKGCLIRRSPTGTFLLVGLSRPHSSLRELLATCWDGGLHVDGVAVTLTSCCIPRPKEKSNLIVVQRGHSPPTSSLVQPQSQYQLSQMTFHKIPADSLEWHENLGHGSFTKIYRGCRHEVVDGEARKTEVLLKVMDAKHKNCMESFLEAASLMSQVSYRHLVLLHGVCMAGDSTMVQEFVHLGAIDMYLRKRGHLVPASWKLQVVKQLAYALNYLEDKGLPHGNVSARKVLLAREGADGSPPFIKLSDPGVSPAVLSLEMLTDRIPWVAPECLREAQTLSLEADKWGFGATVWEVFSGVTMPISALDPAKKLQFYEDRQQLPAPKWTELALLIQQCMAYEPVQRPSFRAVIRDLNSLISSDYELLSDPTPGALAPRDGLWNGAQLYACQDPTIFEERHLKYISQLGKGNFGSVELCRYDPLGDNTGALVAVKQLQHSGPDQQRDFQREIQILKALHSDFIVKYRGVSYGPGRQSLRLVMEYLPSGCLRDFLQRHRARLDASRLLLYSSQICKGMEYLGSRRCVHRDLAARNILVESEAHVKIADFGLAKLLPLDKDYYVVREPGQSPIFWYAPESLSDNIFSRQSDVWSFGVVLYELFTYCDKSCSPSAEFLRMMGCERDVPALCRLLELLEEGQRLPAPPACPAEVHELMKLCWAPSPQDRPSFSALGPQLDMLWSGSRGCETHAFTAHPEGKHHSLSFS

[3] = molecular target: Serine/threonine-protein kinase/endoribonuclease IRE1 (Homo sapiens) (UniProt O75460); experiment: Inhibition of human recombinant IRE1 at 40 nM in presence of ATP by radiometric assay relative to control
[4] = molecular target: T2, Aurora kinase A (Homo sapiens) (UniProt O14965); experiment: Inhibition of human recombinant AurA at 500 nM in presence of ATP by radiometric assay relative to control
T2 sequence (whole entry): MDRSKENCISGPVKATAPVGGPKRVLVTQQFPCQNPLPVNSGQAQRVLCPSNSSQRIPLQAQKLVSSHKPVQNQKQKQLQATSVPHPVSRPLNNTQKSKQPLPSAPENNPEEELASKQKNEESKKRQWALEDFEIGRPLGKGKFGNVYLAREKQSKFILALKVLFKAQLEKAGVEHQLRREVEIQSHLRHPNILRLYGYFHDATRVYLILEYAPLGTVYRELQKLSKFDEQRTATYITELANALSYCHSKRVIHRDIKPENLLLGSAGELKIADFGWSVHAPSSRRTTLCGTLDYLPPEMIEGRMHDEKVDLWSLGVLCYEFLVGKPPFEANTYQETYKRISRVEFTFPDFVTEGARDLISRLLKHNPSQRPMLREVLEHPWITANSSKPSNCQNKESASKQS
Outline: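 Panel of 327 recombinant human kinases, each assayed in vitro by radiometric activity assay in duplicate at a single inhibitor concentration per compound, chosen with reference to its ULK1 inhibition. Activity remaining was expressed as percent of vehicle control, and percent inhibition was calculated as 100 minus percent activity remaining.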

[5] = molecular target: Vascular endothelial growth factor receptor 1 (Homo sapiens) (UniProt P17948); experiment: Inhibition of human recombinant FLT1 at 500 nM in presence of ATP by radiometric assay relative to control
[6] = molecular target: Serine/threonine-protein kinase WNK1 (Homo sapiens) (UniProt Q9H4A3); experiment: Inhibition of human recombinant Wnk1 at 15 nM related to control ULK1
[7] = molecular target: Fibroblast growth factor receptor 1 (Homo sapiens) (UniProt P11362); experiment: Inhibition of human recombinant FGFR1 at 15 nM related to control ULK1
[8] = molecular target: T3, Testis-specific serine/threonine-protein kinase 3 (Homo sapiens) (UniProt Q96PN8); experiment: Inhibition of human recombinant TSSK3 at 15 nM related to control ULK1
T3 sequence (whole entry): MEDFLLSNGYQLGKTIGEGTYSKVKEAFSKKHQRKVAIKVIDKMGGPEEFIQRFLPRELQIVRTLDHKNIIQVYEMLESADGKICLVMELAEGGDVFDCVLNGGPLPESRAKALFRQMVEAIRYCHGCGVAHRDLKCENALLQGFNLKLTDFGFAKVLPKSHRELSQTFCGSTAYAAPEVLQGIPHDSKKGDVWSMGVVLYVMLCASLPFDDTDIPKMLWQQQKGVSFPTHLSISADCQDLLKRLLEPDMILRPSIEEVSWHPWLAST

[9] = molecular target: Leukocyte tyrosine kinase receptor (Homo sapiens) (UniProt P29376); experiment: Inhibition of human recombinant LTK at 15 nM in presence of ATP by radiometric assay relative to control
Sequence of Leukocyte tyrosine kinase receptor (Homo sapiens) (P29376 whole entry): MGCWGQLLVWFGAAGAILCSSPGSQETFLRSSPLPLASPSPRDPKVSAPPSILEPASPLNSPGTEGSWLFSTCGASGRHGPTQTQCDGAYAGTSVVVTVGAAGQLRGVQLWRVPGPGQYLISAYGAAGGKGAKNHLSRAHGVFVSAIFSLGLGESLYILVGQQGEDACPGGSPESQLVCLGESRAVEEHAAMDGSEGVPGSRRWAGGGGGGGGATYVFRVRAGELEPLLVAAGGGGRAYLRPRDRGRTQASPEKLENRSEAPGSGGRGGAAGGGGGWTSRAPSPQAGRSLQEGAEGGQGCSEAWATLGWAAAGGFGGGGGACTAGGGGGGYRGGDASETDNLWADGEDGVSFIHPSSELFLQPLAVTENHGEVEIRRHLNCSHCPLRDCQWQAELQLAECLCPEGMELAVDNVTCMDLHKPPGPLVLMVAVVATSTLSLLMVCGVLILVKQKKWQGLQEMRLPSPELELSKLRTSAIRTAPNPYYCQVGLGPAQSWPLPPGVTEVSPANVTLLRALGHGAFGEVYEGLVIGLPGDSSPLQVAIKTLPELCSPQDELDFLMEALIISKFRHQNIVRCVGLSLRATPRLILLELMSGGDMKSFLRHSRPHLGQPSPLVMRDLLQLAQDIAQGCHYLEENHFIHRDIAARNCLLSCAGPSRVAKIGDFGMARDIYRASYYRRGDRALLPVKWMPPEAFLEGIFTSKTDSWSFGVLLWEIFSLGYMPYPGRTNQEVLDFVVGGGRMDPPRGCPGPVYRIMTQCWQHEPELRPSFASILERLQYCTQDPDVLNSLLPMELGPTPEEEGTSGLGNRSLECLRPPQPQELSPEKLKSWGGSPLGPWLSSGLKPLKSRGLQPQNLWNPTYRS

Sequence of Serine/threonine-protein kinase WNK1 (Homo sapiens) (Q9H4A3 whole entry, looked up): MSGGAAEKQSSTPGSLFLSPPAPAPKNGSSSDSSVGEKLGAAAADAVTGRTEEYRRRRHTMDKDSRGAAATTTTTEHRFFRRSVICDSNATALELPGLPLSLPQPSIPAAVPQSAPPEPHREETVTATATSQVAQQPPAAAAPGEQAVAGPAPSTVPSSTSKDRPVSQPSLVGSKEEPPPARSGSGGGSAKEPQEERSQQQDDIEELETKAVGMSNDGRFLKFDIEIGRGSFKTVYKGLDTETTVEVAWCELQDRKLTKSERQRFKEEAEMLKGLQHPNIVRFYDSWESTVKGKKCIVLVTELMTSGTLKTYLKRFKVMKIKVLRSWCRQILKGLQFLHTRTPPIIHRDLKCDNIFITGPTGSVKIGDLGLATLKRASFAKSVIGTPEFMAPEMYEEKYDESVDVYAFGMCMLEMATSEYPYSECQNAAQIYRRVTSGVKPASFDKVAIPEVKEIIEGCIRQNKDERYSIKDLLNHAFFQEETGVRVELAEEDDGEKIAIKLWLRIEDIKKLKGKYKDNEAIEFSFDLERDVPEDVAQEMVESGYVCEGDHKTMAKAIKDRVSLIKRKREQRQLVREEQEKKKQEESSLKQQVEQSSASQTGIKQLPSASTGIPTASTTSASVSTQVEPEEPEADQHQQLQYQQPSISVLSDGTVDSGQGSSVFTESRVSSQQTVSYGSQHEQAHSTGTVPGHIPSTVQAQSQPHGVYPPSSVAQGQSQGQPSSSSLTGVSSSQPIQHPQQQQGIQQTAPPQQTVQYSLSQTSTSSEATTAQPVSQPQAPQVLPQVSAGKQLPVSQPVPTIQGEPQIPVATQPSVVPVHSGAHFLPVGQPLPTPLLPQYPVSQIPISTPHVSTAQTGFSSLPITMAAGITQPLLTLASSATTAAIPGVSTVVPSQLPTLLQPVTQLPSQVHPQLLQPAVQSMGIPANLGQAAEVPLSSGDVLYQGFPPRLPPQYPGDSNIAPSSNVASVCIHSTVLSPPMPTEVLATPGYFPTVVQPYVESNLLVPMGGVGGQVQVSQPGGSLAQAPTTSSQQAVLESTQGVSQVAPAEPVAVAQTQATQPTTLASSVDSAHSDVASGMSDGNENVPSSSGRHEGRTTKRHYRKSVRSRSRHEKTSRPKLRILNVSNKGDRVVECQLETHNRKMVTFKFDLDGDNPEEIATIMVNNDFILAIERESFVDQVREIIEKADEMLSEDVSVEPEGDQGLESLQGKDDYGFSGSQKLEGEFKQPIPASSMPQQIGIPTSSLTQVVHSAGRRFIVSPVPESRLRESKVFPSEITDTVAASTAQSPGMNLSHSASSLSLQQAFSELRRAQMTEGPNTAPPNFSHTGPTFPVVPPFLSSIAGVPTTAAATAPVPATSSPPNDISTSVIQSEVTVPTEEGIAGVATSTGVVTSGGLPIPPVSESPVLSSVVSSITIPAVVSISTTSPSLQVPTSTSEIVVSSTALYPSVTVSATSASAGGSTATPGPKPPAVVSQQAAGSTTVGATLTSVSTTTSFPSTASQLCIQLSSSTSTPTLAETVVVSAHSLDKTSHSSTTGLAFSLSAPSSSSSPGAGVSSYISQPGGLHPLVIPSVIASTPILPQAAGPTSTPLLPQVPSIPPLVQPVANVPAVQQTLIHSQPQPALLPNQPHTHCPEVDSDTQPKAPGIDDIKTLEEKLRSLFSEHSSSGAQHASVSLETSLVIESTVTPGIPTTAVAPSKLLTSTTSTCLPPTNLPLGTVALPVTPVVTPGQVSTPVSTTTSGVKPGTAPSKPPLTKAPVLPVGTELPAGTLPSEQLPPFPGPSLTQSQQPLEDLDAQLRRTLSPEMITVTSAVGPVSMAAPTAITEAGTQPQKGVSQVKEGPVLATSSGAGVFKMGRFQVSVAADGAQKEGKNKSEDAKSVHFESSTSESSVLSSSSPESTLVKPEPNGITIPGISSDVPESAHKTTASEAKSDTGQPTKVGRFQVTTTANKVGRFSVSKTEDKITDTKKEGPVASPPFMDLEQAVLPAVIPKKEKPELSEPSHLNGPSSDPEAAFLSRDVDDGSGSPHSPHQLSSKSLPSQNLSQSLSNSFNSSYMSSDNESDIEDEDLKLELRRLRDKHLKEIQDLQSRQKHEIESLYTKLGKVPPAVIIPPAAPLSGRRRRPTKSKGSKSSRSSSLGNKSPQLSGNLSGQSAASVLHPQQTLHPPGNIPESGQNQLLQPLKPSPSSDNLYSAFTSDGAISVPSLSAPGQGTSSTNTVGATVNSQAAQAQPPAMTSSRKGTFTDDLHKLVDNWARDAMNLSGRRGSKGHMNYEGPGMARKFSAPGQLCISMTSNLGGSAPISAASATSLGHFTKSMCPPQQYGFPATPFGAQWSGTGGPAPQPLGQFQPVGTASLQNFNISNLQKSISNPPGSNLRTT
Sequence of Interleukin-1 receptor-associated kinase 1 (Homo sapiens) (P51617 whole entry, looked up): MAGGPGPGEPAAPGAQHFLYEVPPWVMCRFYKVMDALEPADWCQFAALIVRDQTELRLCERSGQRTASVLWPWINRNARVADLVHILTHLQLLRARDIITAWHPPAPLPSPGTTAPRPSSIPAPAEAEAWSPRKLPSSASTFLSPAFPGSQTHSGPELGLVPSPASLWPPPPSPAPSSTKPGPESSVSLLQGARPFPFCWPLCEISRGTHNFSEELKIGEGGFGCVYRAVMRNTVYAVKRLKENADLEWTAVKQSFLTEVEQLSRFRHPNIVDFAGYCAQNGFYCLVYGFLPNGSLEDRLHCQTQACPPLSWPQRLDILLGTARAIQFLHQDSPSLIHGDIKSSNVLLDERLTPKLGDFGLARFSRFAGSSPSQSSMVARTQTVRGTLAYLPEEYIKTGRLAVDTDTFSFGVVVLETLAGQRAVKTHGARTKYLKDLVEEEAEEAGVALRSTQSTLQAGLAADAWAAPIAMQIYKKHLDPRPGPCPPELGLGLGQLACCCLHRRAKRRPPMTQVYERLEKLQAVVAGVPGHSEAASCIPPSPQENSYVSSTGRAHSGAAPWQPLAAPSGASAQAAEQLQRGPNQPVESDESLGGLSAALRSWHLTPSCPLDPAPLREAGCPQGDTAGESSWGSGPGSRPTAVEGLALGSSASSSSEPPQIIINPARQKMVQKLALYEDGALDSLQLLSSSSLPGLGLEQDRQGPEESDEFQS
Sequence of Serine/threonine-protein kinase/endoribonuclease IRE1 (Homo sapiens) (O75460 19-977 limits assumed): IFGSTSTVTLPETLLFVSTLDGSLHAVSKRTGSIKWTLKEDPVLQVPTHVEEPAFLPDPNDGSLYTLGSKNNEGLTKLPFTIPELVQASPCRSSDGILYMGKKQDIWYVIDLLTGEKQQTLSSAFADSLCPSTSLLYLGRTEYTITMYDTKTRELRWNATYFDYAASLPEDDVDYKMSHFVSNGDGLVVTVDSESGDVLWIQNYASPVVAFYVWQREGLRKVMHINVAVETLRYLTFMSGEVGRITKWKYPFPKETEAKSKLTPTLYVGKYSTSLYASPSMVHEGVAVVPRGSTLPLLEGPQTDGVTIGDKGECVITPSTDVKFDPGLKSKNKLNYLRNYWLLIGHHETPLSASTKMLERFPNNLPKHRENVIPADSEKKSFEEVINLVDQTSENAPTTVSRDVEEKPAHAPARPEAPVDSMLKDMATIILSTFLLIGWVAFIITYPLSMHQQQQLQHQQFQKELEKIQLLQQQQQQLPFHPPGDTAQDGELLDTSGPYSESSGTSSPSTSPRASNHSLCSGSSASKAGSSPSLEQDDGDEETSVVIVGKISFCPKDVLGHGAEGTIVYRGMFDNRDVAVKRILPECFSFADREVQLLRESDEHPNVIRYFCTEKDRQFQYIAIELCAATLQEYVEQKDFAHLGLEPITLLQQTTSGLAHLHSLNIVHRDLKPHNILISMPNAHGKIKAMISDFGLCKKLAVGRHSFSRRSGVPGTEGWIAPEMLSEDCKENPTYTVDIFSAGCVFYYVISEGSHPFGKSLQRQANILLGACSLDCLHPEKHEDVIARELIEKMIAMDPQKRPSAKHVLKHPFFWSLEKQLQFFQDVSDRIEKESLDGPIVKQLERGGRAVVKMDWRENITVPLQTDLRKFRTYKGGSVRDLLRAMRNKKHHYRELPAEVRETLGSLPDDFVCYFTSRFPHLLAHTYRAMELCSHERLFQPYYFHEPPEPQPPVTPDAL

## O=C(N[C@@H](C1CC1)C(F)(F)F)c1cc(-c2cnn3cc(-c4ccc(F)cc4)cnc23)cs1
[1]
  fold change (FC): 0.1
[2]
  fold change (FC): 0
[3]
  inhibition: 0%

## CNC(=O)c1ccccc1Oc1nc(Nc2cc(OC)c(OC)c(OC)c2)ncc1Br
[4]
  inhibition: 80%
[5]
  inhibition: 2%

## CC(C)[C@H](NC(=O)c1cc(-c2cnn3cc(-c4ccc(OCCN5CCCCC5)cc4)cnc23)cs1)C(F)(F)F
[6]
  fold change (FC): 0.05
[7]
  fold change (FC): 0
[8]
  fold change (FC): 0.16
[9]
  inhibition: 0%
